Molecular target: Adenosine receptor A2a (Homo sapiens, UniProt P29274)
Test: Displacement of [3H]ZM241385 from human AA2AR expressed in HEK293T cells after 2 hrs by liquid scintillation counter
Procedure, shortened: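 Membranes of HEK293T cells stably expressing AA2AR (40 µg protein) incubated with 1.7 nM (final) [3H]ZM241385 in 50 mM Tris·HCl pH 7.4, 2 h at 25 °C with shaking. Nonspecific binding defined with 100 µM CGS21680. Filtered over GF/B, washed three times with ice-cold buffer. Compounds giving ≥50% inhibition at 10 µM went to concentration-response curves. pKi values, n=3 in duplicate.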

Chain of Adenosine receptor A2a (P29274 whole entry): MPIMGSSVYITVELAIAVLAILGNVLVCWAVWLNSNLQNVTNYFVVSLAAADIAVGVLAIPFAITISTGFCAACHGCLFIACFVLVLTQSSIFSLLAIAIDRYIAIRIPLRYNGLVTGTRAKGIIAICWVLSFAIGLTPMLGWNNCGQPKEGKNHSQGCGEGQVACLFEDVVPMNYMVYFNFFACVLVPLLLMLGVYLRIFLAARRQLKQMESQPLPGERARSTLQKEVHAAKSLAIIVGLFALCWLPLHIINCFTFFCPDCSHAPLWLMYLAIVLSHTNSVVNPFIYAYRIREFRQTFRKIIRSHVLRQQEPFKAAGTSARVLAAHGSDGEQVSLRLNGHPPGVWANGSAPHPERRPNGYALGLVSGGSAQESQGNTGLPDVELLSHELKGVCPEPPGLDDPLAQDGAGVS

COc1cc(CN=Nc2ncnc3sc4c(c23)CCCC4)ccc1O
Ki: 5.01 µM

N#CC(N=Nc1ccc(S(N)(=O)=O)cc1)c1nc2ccccc2[nH]1 (configuration not stated)
Ki: 5.01 µM

— BindingDB's records for doi:10.1021/jm300280e (Radboud University Nijmegen Medical Centre, 2012)
